Paper PMC8435006 (ACS infectious diseases, 2021)

Columns and labels:
IMP-1 (B1 MBL) = details: read-out: Ki against IMP-1; MMTZs; same protocol; ref 6 (Rossi et al); cited from earlier work
Sfh-I (B2 MBL) = Sfh-I (B2 MBL) (Serratia fonticola, UniProt Q9RMI1); experiment: Ki by imipenem hydrolysis, purified recombinant Sfh-I; format: biochemical; details: ratio of Ki values
Procedure, shortened: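 Sfh-I (2 nM final) hydrolysing imipenem at 30 °C, monitored at 300 nm under steady-state conditions in 10 mM HEPES pH 7.5, 200 mM NaCl, 50 mg/L BSA, with no added zinc. Reactions were started by adding enzyme to the substrate plus inhibitor (DMSO stock diluted in buffer). Ki came from competitive-model fits of the rates, and the fold value is the ratio of Ki values.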

NDM-1 (B1 MBL) = details: read-out: Ki against NDM-1; MMTZs; same protocol; ref 6 (Rossi et al); cited from earlier work
VIM-2 (B1 MBL) = details: read-out: Ki against VIM-2; MMTZs; same protocol; ref 6 (Rossi et al); cited from earlier work
L1 (B3 MBL) = L1 (B3 MBL) (Stenotrophomonas maltophilia, UniProt P52700); experiment: Ki by imipenem hydrolysis, purified recombinant L1; format: biochemical; details: read-out: Ki against L1; MMTZs; imipenem substrate, 30 °C, pH 7.5, 20 μM ZnSO4
Procedure, shortened: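 Steady-state imipenem hydrolysis by purified L1 (2 nM final) at 30 °C, followed as the absorbance decrease at 300 nm (Δε300 = −9000 M−1cm−1). Buffer was 10 mM HEPES pH 7.5, 200 mM NaCl, 50 mg/L BSA and 20 μM ZnSO4. Inhibitor came from a DMSO stock diluted into buffer, and enzyme was added last. Rates from slopes were fitted to a competitive inhibition model for Ki.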

CphA = details: read-out: Ki against CphA; captopril isomers; ref Table S1; cited from earlier work
[1] = test system: E. coli DH10B expressing L1; experiment: Imipenem MIC potentiation, broth microdilution, L1 producer; format: cell-based
[2] = test system: E. coli DH10B expressing NDM-1; experiment: Imipenem MIC potentiation, broth microdilution, NDM-1 producer; format: cell-based; details: 100 μg/mL MMTZ; E. coli DH10B producing NDM-1
[3] = test system: E. coli DH10B expressing Sfh-I; experiment: Imipenem MIC potentiation, broth microdilution, Sfh-I producer; format: cell-based; details: 100 μg/mL MMTZ; E. coli DH10B producing Sfh-I
[4] = 50 μg/mL inhibitor, L1-expressing E. coli DH10B
[5] = 100 μg/mL MMTZ, E. coli DH10B producing L1

Sequence of L1 (B3 MBL) (P52700 34-290): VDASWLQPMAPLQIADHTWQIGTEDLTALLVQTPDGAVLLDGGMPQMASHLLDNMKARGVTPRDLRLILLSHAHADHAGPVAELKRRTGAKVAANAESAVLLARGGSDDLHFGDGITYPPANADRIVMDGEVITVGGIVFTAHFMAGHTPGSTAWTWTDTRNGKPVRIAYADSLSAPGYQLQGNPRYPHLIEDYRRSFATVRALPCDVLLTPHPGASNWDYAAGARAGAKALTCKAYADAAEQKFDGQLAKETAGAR

Row | Fold less potent against Sfh-I than L-anti-1a (Sfh-I (B2 MBL)) | Structure (SMILES) | Ki (IMP-1 (B1 MBL)) | Ki (NDM-1 (B1 MBL)) | Ki (VIM-2 (B1 MBL)) | Ki (L1 (B3 MBL)) | Ki (CphA) | Reduction of imipenem MIC [1, 4] | Reduction of imipenem MIC [1, 5] | Reduction of imipenem MIC [2] | Reduction of imipenem MIC [3]
1 | 125 – 800 fold | CCOC(=O)[C@@]1(CS)N[C@@H](C(=O)O)CS1 [D-anti-1a] | 1300 ± 100 nM | 2500 ± 500 nM | 390 ± 40 nM | 4000 ± 500 nM |  |  |  |  | 
2 | 125 – 800 fold | CCOC(=O)[C@@]1(CS)N[C@@H](C(=O)O)C(C)(C)S1 [D-anti-1b] | 930 ± 80 nM | 3100 ± 300 nM | 900 ± 100 nM | 1400 ± 200 nM |  |  |  |  | 
3 |  | C[C@H](CS)C(=O)N1CCC[C@@H]1C(=O)O [D-captopril] |  |  |  |  | 72000 nM |  |  |  | 
4 |  | CCOC(=O)[C@]1(CS)N[C@@H](C(=O)O)C(C)(C)S1 [D-syn-1b] | 2000 ± 200 nM | 600 ± 50 nM | 1900 ± 100 nM | 4000 ± 600 nM |  | four-fold | least effect | least effect | least effect
5 |  | CCOC(=O)[C@]1(CS)N[C@H](C(=O)O)CS1 [L-anti-1a] | 1000 ± 200 nM | 5200 ± 700 nM | 380 ± 50 nM | 10000 ± 800 nM |  |  | 4 fold | 4 fold | 4 fold
6 |  | CCOC(=O)[C@]1(CS)N[C@H](C(=O)O)C(C)(C)S1 [L-anti-1b] | 460 ± 50 nM | 440 ± 60 nM | 750 ± 90 nM | 20000 ± 2000 nM |  | four-fold |  |  | 
7 |  | C[C@H](CS)C(=O)N1CCC[C@H]1C(=O)O [L-captopril] |  |  |  |  | 950000 nM |  |  |  | 
8 |  | CCOC(=O)[C@@]1(CS)N[C@H](C(=O)O)C(C)(C)S1 [L-syn-1b] | 6000 ± 600 nM | 8000 ± 1000 nM | 3600 ± 400 nM | 28000 ± 3000 nM |  | four-fold |  |  | 
